High-throughput results as filed in PubChem.
Only some compounds are listed: those with a hit (about 9.2% of all), similar ones and a draw of the others.
Dynein cargo inh: inhibitors of GR-EGFP nuclear translocation, primary screen, dynein cargo transport inhibitor project, imaging, high-content, 3617.4 mouse cells. test concentration mostly 20 µM; stimulated with dexamethasone, 1 µM; active compounds read low. 220,000 compounds, 0.47% hits. z-score, hits read low;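 active = plate z-score of nuclear minus cytoplasmic receptor signal below a set negative limit, without overly bright fluorescence or cell loss, cut at about -3.5 in these data, passing the limit was not always enough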;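 note: z-score of nuclear minus cytoplasmic ring GR-EGFP intensity difference per well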
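Buffer or medium: tet-free, stripped-serum medium; Also added: dexamethasone, 1.0 µM final; Technique: high-content fluorescence imaging after fixation; Times: 48 h induction, 1 h compound, 30 min dex at 37 °C; Read-out: per-cell GR-EGFP intensity, nucleus versus surrounding cytoplasmic ring, well-averaged.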
PTEN del growth: growth suppression of PTEN-null HCT116, primary screen, cell-based, CellTiter-Glo; AID 827, 2007; 140,000 compounds, 1.2% hits; HCT116 PTEN-null viability, 60 h; active compounds read low; viability, % at 10 µM;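 active = viability at or below a set limit, 4 SD under the median of all tested compounds, cut at about 3.7% in these data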;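 note: PTEN knockout HCT116 line with beta catenin targeted HCT116 as companion control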
Lmaj promast: Leishmania major promastigote growth inhibition, primary screen; 200,000 compounds, 9% hits; AID 1063, 2008; Leishmania major promastigotes, resazurin fluorescence viability; inhibition, % at 10 µM; in the data active = inhibition above about 50%;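 note: promastigotes grown with compound for 44 hours at 28 °C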
bCat KO growth: primary screen for growth suppressors in beta-catenin knockout HCT116 cells (colon tumor, human) | 140,000 compounds, 1.5% hits | AID 818, 2007 | viability, % at 10 µM | HCT116 beta-catenin knockout viability, CellTiter-Glo, 60 h; active compounds read low;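 active = viability at or under a set limit, the compound median less 4 SD, cut at about 6% in these data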
Autophagy mod: autophagy modulators in MEF cells, primary screen, imaging, high-content, MEF GFP-LC3 | MEF GFP-LC3 puncta imaging; test concentration mostly 10 µM | calls only at 10 µM (by protocol) | 190,000 compounds, 0.98% hits;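 active = percentage of spot-positive cells more than 3 SD above its plate mean, without a fluorescence outlier flag or 80% toxicity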
Large screens that a line does not name were inactive.

CCc1ccc(/C=C2/C(=O)N(C)C(=S)N2CC(=O)OC)s1	none (no result: PTEN del growth, bCat KO growth)
Cc1cc(C)c2cc(C#N)c(N3CCCC3)nc2c1	none
Cc1ccc(Cn2ncc(Cl)c(Cl)c2=O)cc1	PTEN del growth 1.7, Lmaj promast 60.2, bCat KO growth 2.7
OCCNCc1cccc(OCc2ccc(Cl)cc2)c1	Lmaj promast 54.3 (no result: PTEN del growth, bCat KO growth)
COc1ccc(C(C(=O)NC2CCCCC2)N(C(=O)CCl)c2ccc(Cl)cc2)cc1 (stereo not given)	PTEN del growth 1.8, Lmaj promast 100, bCat KO growth 1.8
Cc1cccc(/N=C/c2c(O)n(Cc3ccc4c(c3)OCO4)c(=O)c3ccccc23)n1	none (no result: PTEN del growth, bCat KO growth)
COc1cc(/C=C2\C(=O)N(CCC#N)N=C2C)ccc1OCC(=O)Nc1ccccc1	Lmaj promast 60
COc1ccc(-c2nnn(CC(=O)N3CCN(c4ccccc4OC)CC3)n2)cc1	Autophagy mod active
Cc1sc2nc(-c3ccccc3)[nH]c(=O)c2c1-c1ccccc1	none
Cc1ccc2c(c1)[C@@H]1CN(C)CC[C@@H]1N2S(=O)(=O)c1ccc(F)cc1	Lmaj promast 88
CCCOc1ccc(Cn2cnc3ccccc32)cc1	Lmaj promast 87.5
CC(=O)c1cc(C(=O)c2ccccc2)sc1Nc1ccccc1	none
CC(=O)Nc1ccc(S(=O)(=O)N2CCSC2c2ccccc2)cc1 (stereo not given)	none
Cc1cc(C)c2c(N)c(C(=O)c3cccc(Cl)c3)sc2n1	Lmaj promast 100
Cc1cc(C)c2c(N)c(C(=O)c3ccc(Cl)cc3Cl)sc2n1	Lmaj promast 100
CCOc1ccc(-n2c(SCC(=O)Nc3ccc(OC)cc3)nc3c(c2=O)SCC3)cc1	none
Cc1ccc(Nc2nnc(SCC(=O)N(C)C3CCS(=O)(=O)C3)s2)cc1 (stereo not given)	Lmaj promast 56 (no result: PTEN del growth, bCat KO growth)
COc1cccc(/C=N/NC(=O)Cn2nc([N+](=O)[O-])cc2C)c1	none (no result: PTEN del growth, Lmaj promast, bCat KO growth, Autophagy mod)
Cc1ccc(S(=O)(=O)/N=S(\C)CC2CC2(Cl)Cl)cc1 (stereo not given)	none
COc1ccc(C2C(C#N)=C(N)N(c3cccnc3)C3=C2C(=O)CCC3)cc1Cn1cc([N+](=O)[O-])cn1 (stereo not given)	Lmaj promast 89
C=CCOc1ccccc1CN1CCCC(CCC(=O)N(C)CCc2ccccn2)C1 (stereo not given)	none (no result: PTEN del growth, bCat KO growth)
Cc1nn(C)c(C)c1Nc1ccc(N2C(=O)C3CC=CCC3C2=O)cc1[N+](=O)[O-] (stereo not given)	none (no result: PTEN del growth, bCat KO growth)
COc1ccc(-n2nnnc2SCc2nc3ccccc3s2)cc1	none
O=C(/C=C1\NC2(CCCC2)Cc2ccccc21)C(=O)N/N=C/c1ccc(O)c(O)c1	Lmaj promast 62
Cc1ccc(Cn2ncc3c(N4CCN(Cc5ccc(Cl)cc5)CC4)ncnc32)cc1	Lmaj promast 69
O=C(CCCC(=O)N1CCN(c2ccc([N+](=O)[O-])cc2)CC1)c1ccccc1	Lmaj promast 86
COC(=O)C1CCN(Cc2cn(-c3ccccc3)nc2-c2ccc3c(c2)OCO3)CC1	none (no result: PTEN del growth, bCat KO growth)
CCOC(=O)C1(Cc2ccc(Cl)cc2)CCN(Cc2cn(CC)nc2C)CC1	none (no result: PTEN del growth, Lmaj promast, bCat KO growth, Autophagy mod)
CCN(CC)CCNCc1cc(Br)ccc1OCC(=O)NCc1ccccc1	none (no result: PTEN del growth, bCat KO growth)
CCN(CC)CCCN1C(=O)CSC1c1ccc([N+](=O)[O-])cc1 (stereo not given)	Lmaj promast 75.8 (no result: PTEN del growth, bCat KO growth)
CCOC(=O)CCC(=O)N1CCNC(=O)C1	none
Cc1ccc2cc(CN(CCCN(C)C)C(=S)NCc3ccccc3)c(=O)[nH]c2c1C	Lmaj promast 94.7 (no result: PTEN del growth, bCat KO growth)
O=C(NCCc1ccccc1)c1ccc2nc(-c3ccco3)c(-c3ccco3)nc2c1	Lmaj promast 72
Cc1cc(C)c2ccc(NN)nc2c1O	Lmaj promast 99.5
C=C1CCN([C@@H](C)C(=O)NCc2ccc(Cl)cc2)S(=O)(=O)c2ccccc21	none (no result: PTEN del growth, Lmaj promast, bCat KO growth, Autophagy mod)
CCOC(=O)c1sc2nc(CSc3ccccc3)nc(NCCN(C)C)c2c1C	Lmaj promast 92.8 (no result: PTEN del growth, bCat KO growth)
CN1CCN(c2ccc(Cl)cc2NC(=O)c2ccc(S(=O)(=O)N3CCCCCC3)cc2)CC1	Lmaj promast 88
OCC1(Cc2cccc(Cl)c2)CCCN(Cc2ccc3cc(F)ccc3n2)C1 (stereo not given)	Lmaj promast 55 (no result: PTEN del growth, bCat KO growth)
CCOC(CC(=O)NNC(=O)c1c(-c2c(Cl)cccc2Cl)noc1C)OCC	none (no result: PTEN del growth, Lmaj promast, bCat KO growth, Autophagy mod)
Cc1cccc(NC(=S)N(C)Cc2cn(C)c3ccccc23)c1	Lmaj promast 69.3
CCOC(=O)c1[nH]c2c(c1C)C(=O)CC(c1ccc(F)cc1)C2 (stereo not given)	none
CN1CCC(OC(=O)c2ccc(Br)cc2)CC1	Lmaj promast 85 (no result: PTEN del growth, bCat KO growth)
CCOc1cccc(C(=O)Nc2cccc(-c3nnc(-c4ccccc4)o3)c2)c1	none
CC(C)CC(/C(O)=C(\C#N)c1nc2ccccc2[nH]1)N1C(=O)c2ccccc2C1=O (stereo not given)	Lmaj promast 65
CCOc1ccc(C(=O)Nc2cc(S(=O)(=O)Nc3ccccc3Cl)ccc2N2CCOCC2)cc1	Lmaj promast 97.4
Cn1nc(-c2ccc(NCCCO)c([N+](=O)[O-])c2)c2ccccc2c1=O	none (no result: PTEN del growth, Lmaj promast, bCat KO growth, Autophagy mod)
CN(C)/C=C/C(=O)c1cc(N2CCOCC2)ccc1[N+](=O)[O-]	none (no result: PTEN del growth, bCat KO growth)
Cc1ccc(-n2cc(CNCCc3cscn3)c(-c3ccc(F)cc3)n2)cc1	Lmaj promast 75 (no result: PTEN del growth, bCat KO growth)
COc1cc(N/N=C/c2ccccc2O)ncn1	Lmaj promast 82
COCCCNC(=O)Cn1nnc(-c2ccccc2NC(=O)c2ccccc2F)n1	none (no result: PTEN del growth, bCat KO growth)
COc1cccc(CNCCc2c[nH]c3ccccc23)c1OCc1ccccc1	Lmaj promast 99, bCat KO growth 5.1
Cc1ccc(OCCn2c(C3CC(=O)N(Cc4ccccc4)C3)nc3ccccc32)cc1 (stereo not given)	Lmaj promast 91.5
COc1ccc(CCNC(=O)CCC(=O)Nc2nnc(C(C)C)s2)cc1OC	Lmaj promast 60
CCN(CC)S(=O)(=O)c1ccc(NC(=O)C2CCCN(C(=O)c3ccc(Cl)cc3)C2)cc1 (stereo not given)	Lmaj promast 97.0
O=C(Nc1ccccc1N1CCOCC1)c1cccc(NS(=O)(=O)c2ccc(F)c(F)c2)c1	Lmaj promast 70.4 (no result: PTEN del growth, bCat KO growth)
COc1cc(C(=O)NC(C)c2cnn(-c3ccccc3C)c2C)cc(OC)c1OC (stereo not given)	none (no result: PTEN del growth, bCat KO growth)
Clc1ccc(OCc2cnc(Cl)s2)cc1	none
COc1ccc(/C=C(\NC(=O)c2ccccc2)C(=O)OCC2CCCN3CCCCC23)cc1OC (stereo not given)	Lmaj promast 72.5 (no result: PTEN del growth, bCat KO growth)
CCOc1ccc2[nH]cc(S(=O)(=O)c3ccc(C)cc3)c(=O)c2c1	none (no result: PTEN del growth, bCat KO growth)
OCCNCc1cc(Br)ccc1OCc1ccc(Cl)cc1	Lmaj promast 92.8
C[C@]12CC(O)C3C(CCC4=CC(=O)CC[C@@]43C)C1CCC2c1csc(-c2ccccc2)n1 (stereo not given in full)	none (no result: PTEN del growth, Lmaj promast, bCat KO growth, Autophagy mod)
Cc1cc(/C=N\NC(=O)CC(=O)NC2CCCCC2)c(C)n1-c1ccc(Cl)cc1	none
CN(C)C(CNC(=O)c1ccc(S(=O)(=O)N(C)C)cc1)Cc1ccccc1 (stereo not given)	Autophagy mod active (no result: PTEN del growth, bCat KO growth)
COc1cc(OC)cc(-c2cc3nc(C)c(CCC(=O)O)c(C)n3n2)c1	none (no result: Autophagy mod)
O=C1CC(Sc2nnnn2-c2ccccc2)C(=O)N1c1cccc(Cl)c1 (stereo not given)	Lmaj promast 71
Cc1ccc(Cn2c(O)c(N=NC(=S)Nc3ccccc3F)c3cc(S(=O)(=O)N4CCOCC4)ccc32)cc1	none (no result: PTEN del growth, bCat KO growth)
